# NF-kB neuron act – activators of NF-kB expression in neurons, primary screen, cell-based, HTS; human neuronal cells, NF-kB reporter expression; active compounds read high; fold change at 12.5 µM; 190,000 tested, 1.6% active; AID 1239, 2008; in the data active = fold change above about 3.3
# TRAIL sens C8 – viability loss with TRAIL in NB7+C8 cells, primary screen, TRAIL sensitizer project, cell-based, ATPlite luminescence; inhibition (viability loss, TRAIL sensitization), % at 10 µM; 360,000 tested, 1% active; AID 624354, 2012;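 active = compounds causing at least 50% loss of cell viability in the single-dose screen, relative to plate controls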
# APP 5'UTR act – activators of APP 5'UTR luciferase reporter, primary screen, SH-SY5Y cells; AID 1276, 2008; 190,000 tested, 1% active; activation, % at 2 µM; SH-SY5Y APP 5'UTR luciferase reporter, luminescence; zero percent = DMSO vehicle wells;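 active = activation above a set limit, based on mean plus 3 SD of controls, cut at about 140% in these data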
# FLuc inh counter – firefly luciferase enzyme inhibitors, primary screen, artefact control for luciferase-based inhibitor screens, biochemical, luminescence, ATPLite; 10 min; inhibition, % at 10 µM; 200,000 tested, 1.5% active; AID 1006, 2008;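 active = inhibition above about 50% when tested at 10 µM, limit read from the data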
# Target sequence (P08659 whole entry, looked up): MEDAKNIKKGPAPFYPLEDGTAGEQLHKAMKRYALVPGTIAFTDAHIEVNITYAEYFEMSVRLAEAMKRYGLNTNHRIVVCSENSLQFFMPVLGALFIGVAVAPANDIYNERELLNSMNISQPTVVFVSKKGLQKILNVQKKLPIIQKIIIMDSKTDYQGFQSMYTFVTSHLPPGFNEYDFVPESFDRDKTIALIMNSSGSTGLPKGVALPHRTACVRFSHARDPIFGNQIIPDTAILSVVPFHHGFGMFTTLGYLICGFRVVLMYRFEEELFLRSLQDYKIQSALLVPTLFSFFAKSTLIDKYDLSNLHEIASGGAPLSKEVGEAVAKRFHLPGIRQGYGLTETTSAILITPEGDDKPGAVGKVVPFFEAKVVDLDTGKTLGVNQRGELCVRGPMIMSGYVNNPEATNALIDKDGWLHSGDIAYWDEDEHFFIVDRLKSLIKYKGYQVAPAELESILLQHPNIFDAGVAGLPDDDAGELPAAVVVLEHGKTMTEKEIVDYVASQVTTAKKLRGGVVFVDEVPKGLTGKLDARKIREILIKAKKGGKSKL
# PPC-1+TRAIL kill – compounds killing PPC-1 cancer cells with TRAIL present, primary screen, TRAIL potentiator project, ATPLite luminescence, uHTS; PPC-1 cells + TRAIL, ATPLite viability luminescence; cell killing (% activity), % at 4 µM or 5 µM; 220,000 tested, 0.41% active; AID 1443, 2008;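 active = cell killing above 50% in the first pass at 4 µM, then a duplicate retest at 5 µM averaging 50% or more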;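 note: plate controls were cells with TRAIL plus DMSO for no effect and medium-only wells lacking cells for full effect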
# FLuc stim CS – FLuc activators, initial screening, artefact control for FLuc-dependent activation tests, biochemical, ATPlite luminescence. Luciferin 4-monooxygenase (Photinus pyralis), P08659. 200,000 tested, under 10 active. activation factor at 10 µM. ATPlite luciferase biochemical, 10 min; 0 = ATP-free wells, 1 = DMSO control;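 active = luciferase activation factor, scaled between plate controls, of at least 2 with compound at 10 µM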
#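 System: Luciferase/luciferin detection reagent, cell-free biochemical luciferase assay | Medium: PBS buffer for ATP | Dosing: Test compounds dosed from 2 mM stocks in 100% DMSO | Timing: 10 min at ambient temperature | Signal: Luminescence measurement of luciferase light output | Evaluation: Luciferase activation, seen as luminescence increase over controls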
# PPC-1 tox – cytotoxicity in PPC-1 cells, confirmation, cytotoxicity control for TRAIL apoptosis potentiator project, cell-based, ATP content luminescence; shares compounds with PPC-1+TRAIL kill; PPC-1 viability, ATPlite luminescence, overnight; cytotoxicity, % at 5 µM; 1,200 tested, 50% active; AID 1447, 2008;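 active = reconfirmed compounds whose average cytotoxicity reaches 50% or more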;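 note: 0% = DMSO-treated cells and 100% = wells holding medium but no cells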
# * = called active by the depositor; . = no result shown. Rows were chosen to be rich in hits. Some 2.2% of all compounds tested hit in one or more screens of this group.
SMILES,NF-kB neuron act,TRAIL sens C8,APP 5'UTR act,FLuc inh counter,PPC-1+TRAIL kill,FLuc stim CS,PPC-1 tox
COC(=O)c1ccc2nc(-c3ccc(S(C)(=O)=O)cc3)cn2c1,1.98,12.0,26.9,10.0,4.2,0.9,.
CCCCc1cc(=O)oc2cc(C)cc(OC(C)C(=O)NCc3cccnc3)c12 (stereo unspecified),.,-17.1,.,.,.,.,.
CCOC(=O)CSc1nc2cc(C)cc(C)c2cc1C#N,1.85,-0.3,94.1,-4.6,-3.4,1,.
CCc1nc2c(OCCn3cccc3)cccn2c1N(C)C(=O)C1CC1,.,-2.9,.,.,.,.,.
COc1ccc(-c2cc3nc(C)n(N)c(=O)c3s2)cc1,.,86.4*,.,.,89.2*,.,90.5*
Cc1cc(C(F)(F)F)nc2c(Cl)c(C(C)(C)C)nn12,.,-1.0,.,.,10.8,.,.
CCCCCc1ccc(OCCCC[n+]2cccc(C)c2)c(CCCCC)c1,1.11,20.6,-14.2,-5.8,21.4,1.1,26.9
Cc1nc2cc(NC(=O)Nc3nccs3)ccc2n1C,2.46,66.0*,82.2,81.0*,54.1*,0.2,50.7*
Cc1cc(NC(=O)c2ccc(Cl)cc2)cc(C)c1OCC(=O)N1CCOCC1,.,53.9*,.,.,.,.,.
COc1cccc(CN(C)C(=O)c2ccc(S(=O)(=O)Nc3cccc(C)c3C)cc2)c1OC,.,-9.9,.,.,.,.,.
O=C(/C=C/c1ccccc1)Nc1cc(NC(=O)/C=C/c2ccccc2)cc(C(=O)O)c1,.,-2.1,.,.,.,.,.
COC(=O)C1=C(C)NC2=C(C(=O)c3ccccc32)C1c1cccc(OC)c1 (stereo unspecified),.,1.4,.,.,0.6,.,.
CCOC(=O)C1(C(=O)OCC)C(C)CC(=O)N1c1ccccc1OC (stereo unspecified),.,5.2,.,.,.,.,.
O=C(/C=C/c1ccc2c(c1)OCO2)Nc1nc(-c2ccc(F)cc2F)cs1,1.09,.,0.0,-1.2,18.1,1,.
O=C(NCCOc1ccc(F)cc1)C1CCC(=O)N(CCc2ccccn2)C1 (stereo unspecified),.,-7.7,.,.,.,.,.
Clc1ccc2nc(-c3ccc4c(c3)OCO4)cn2c1,4.99*,78.9*,157.8*,93.0*,79.8*,0.1,74.3*
c1cc2c(cc1C1=NNC(=NC3CC3)SC1)OCCO2,0.26,91.7*,-51.0,96.3*,88.6*,0,87.5*
Cc1ccc(C(=O)/C=C\Nc2ccc(C)c(C)c2)cc1,2.35,31.3,170.2*,28.6,30.7,0.7,.
CCOCCn1c(N2CCCC2)nc2c1c(=O)n(C)c(=O)n2C,.,18.1,.,.,.,.,.
O=[N+]([O-])c1ccc(N/N=C/c2sc(N3CCOCC3)nc2-c2ccccc2)c(S(=O)(=O)Nc2ccc(Cl)cc2)c1,1.11,9.7,-5.7,4.4,34.5,1,39.7
CCc1ccn2cc(-c3cc(-c4ccccc4)no3)nc2c1,.,90.4*,.,.,80.5*,.,80.2*
CCOC(=O)c1cnc2c(N=Nc3cccc(Cl)c3)c(N)nn2c1N,1.33,.,-6.7,7.4,16.8,0.9,.
COC(=O)C1=C(N)Oc2cc(C)n(CCCn3ccnc3)c(=O)c2C1c1cccc(Cl)c1 (stereo unspecified),.,-6.6,.,-0.3,6.8,1,-1.3
CN(C(=O)c1cc(COc2ccc(F)cc2Cl)on1)C1CCCc2ccccc21 (stereo unspecified),.,8.5,.,.,.,.,.
C/C(=N/NC(=O)c1cccs1)c1c(C)[nH]n(-c2nc3ccccc3s2)c1=O,2.02,88.6*,86.8,93.2*,76.5*,0.1,74.6*
SMILES,NF-kB neuron act,TRAIL sens C8,APP 5'UTR act,FLuc inh counter,PPC-1+TRAIL kill,FLuc stim CS,PPC-1 tox
CCOc1ccc2nc(NC(=O)c3ccccn3)sc2c1,.,82.3*,.,.,84.5*,.,80.8*
COCCN(CCOC)c1ncnc2c1cnn2-c1ccc(Cl)cc1,1.15,2.2,41.7,-0.9,-7.3,1,.
Fc1ccccc1NC(=S)Nc1cccc2cnccc12,1.19,3.4,-3.6,-5.6,-16.4,1.1,-27.0
CCN(CC)c1ccc(C2N(C(=O)N3CCOCC3)CCN2S(=O)(=O)c2ccc(C)cc2)cc1 (stereo unspecified),0.91,-3.4,-20.9,-6.1,11.7,1.1,9.0
CCOC(=O)c1cnc2c(N=Nc3ccccc3)c(N)nn2c1N,1.62,68.6*,20.4,69.9*,58.2*,0.3,59.0*
Cc1cc(/C=C2/C(=O)NN(c3ccccc3)C2=O)c(C)n1-c1cccc(O)c1,0.92,84.5*,180.9*,93.8*,81.2*,0.1,82.9*
Cc1ccc2sc(-c3ccc(NC(=O)/C=C\C(=O)O)cc3)nc2c1,5.43*,39.3,197.0*,84.0*,43.6,0.2,43.7
O=C(O)c1cccc2c1C(=O)c1ccccc1-2,.,0.9,.,.,-8.7,.,.
NNC(=O)c1cc2c(s1)CCCCCC2,1.37,-14.8,-69.7,-5.1,-6.5,1.1,-1.2
Oc1c(Cl)cc(CN2CCCCC2)c2cccnc12,.,34.7,.,.,.,.,.
CCOC(=O)c1ccc(S(=O)(=O)N2CCN(C3CC(=O)N(c4ccccc4C(F)(F)F)C3=O)CC2)cc1 (stereo unspecified),.,-5.4,.,.,.,.,.
O=C(CN1C(=O)C2(OCCCO2)c2ccccc21)NCc1ccccc1,1.15,-5.0,-3.4,-6.4,7.2,1.1,1.2
O=C(NCCCN1CCCC1=O)c1cccc(C(F)(F)F)c1,0.92,-8.8,0.6,-3.6,0.8,1,-2.6
O=C(c1ccco1)N1CCN(c2nc(C3CC3)nc3c2nnn3Cc2ccccc2Cl)CC1,0.77,-3.1,8.3,-4.8,12.7,1,4.4
COc1ccccc1-c1nc(-c2ccccn2)no1,2.46,73.2*,98.3,87.8*,63.3*,0.1,63.3*
C=CCn1c(-c2ccc(OC)cc2)nc2nc3ccccc3nc21,0.86,27.1,21.3,5.5,-7.5,0.9,2.3
COc1ccc(-c2nc(-c3ccccn3)no2)cc1,0.24,95.6*,-45.9,97.5*,92.5*,0,91.9*
O=C(c1ccc2c3n(nc2c1)-c1ccccc1CO3)N1CCCCC1,.,70.3*,.,.,57.9*,.,60.0*
CCOc1ccc(Oc2ccc(NS(=O)(=O)c3ccc(CCC(=O)O)cc3)cc2)cc1,.,-14.5,.,.,.,.,.
Cc1noc(C)c1COc1ccccc1C(=O)N1CCN(S(=O)(=O)c2ccc(C(C)C)cc2)CC1,.,-9.4,.,.,.,.,.
COCCn1c(C)cc(C(=O)CSc2nc(C)c(C)c(C)n2)c1C,1.01,-8.4,4.8,-2.3,0.6,1,.
CC(C)(C)c1ccc(/C=N/NC(=O)c2ccccn2)cc1,2.36,75.8*,167.6*,92.7*,63.6*,0.1,61.2*
